Measurements as given in ChEMBL document CHEMBL3392964, “Design, synthesis, and evaluation of novel imidazo[1,2-a][1,3,5]triazines and their derivatives as focal adhesion kinase inhibitors with antitumor activity” (J Med Chem, 2015).
The source made the active and inactive calls. The calls are words filed in the database; no cut-off is given here.

How the values were obtained:
U-87 MG [1] = assay: Induction of apoptosis in human U87MG cells assessed as viable cells at 1 uM after 24 hrs by Annexin V-PE/7-AAD staining-based FACS analysis (reference value: 96.7%); assay type: functional, U-87MG ATCC; conditions: read-out: Activity
[2] = Antiproliferative activity against human PC3 cells after 48 hrs by WST-1 assay; assay type: functional, cell-based; conditions: PC-3, 48 h
Summary of the method: (§1)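 Exponentially growing cells in DMEM/10% FBS seeded at 5 × 10^3 per well, left overnight, then exposed 48 h to compounds diluted from DMSO; WST-1 added for 2 h, absorbance at 450 nm (reference 620 nm); viability as ratio to DMSO controls; three independent experiments, triplicate points; IC50 by nonlinear regression (log inhibitor vs normalized response, variable slope).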

U-87MG ATCC [3] = assay: Antimigratory activity in human U87MG cells after 30 mins by boyden chamber assay; assay type: functional, cell-based
[4] = Cell cycle arrest in human HCT116 cells at < 0.3 uM after 24 hrs by propidium iodide staining-based flow cytometry; assay type: functional; conditions: HCT-116
Summary of the method: (§2)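 Cells plated at 10^5 per well, left overnight, then exposed 24 h to compound or vehicle; stained 15 min at 37 °C with propidium iodide/Triton buffer; DNA content by flow cytometry, phase distribution fitted by Dean–Jett–Fox; HCT-116 at 0.3–0.5 μM, U87-MG at 0.3–3 μM; significance by unpaired Student's t test; one representative experiment.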

[5] = Cell cycle arrest in human U87MG cells at < 1 uM after 24 hrs by propidium iodide staining-based flow cytometry; assay type: functional; conditions: U-87MG ATCC; summary of the method: as §2
MDA-MB-231 [6] = assay: Antiproliferative activity against human MDA-MB-231 cells after 48 hrs by WST-1 assay; assay type: functional, cell-based; conditions: MDA-MB-231, 48 h; summary of the method: as §1
[7] = (§3) Inhibition of colony formation in human U87MG cells after 2 weeks by crystal violet staining-based assay; assay type: functional, cell-based, U-87MG ATCC; conditions: U-87 MG, 336 h
Summary of the method: (§4)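 Seeding: 250 cells per well for HCT-116, 300 for U87MG, MDA-MB-231 and PC-3; incubated overnight, then exposed to a range of concentrations for 2 weeks. Fixed in 4% paraformaldehyde 30 min at room temperature, stained with 0.1% crystal violet. Colonies over 50 cells counted; colony formation rate calculated; IC50 by nonlinear regression.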

U-87MG ATCC [8] = assay: as §3; assay type: functional, cell-based; summary of the method: as §4
U-87 MG [9] = assay: Induction of apoptosis in human U87MG cells assessed as necrotic cells at 1 uM after 24 hrs by Annexin V-PE/7-AAD staining-based FACS analysis (reference value: 1.06%); assay type: functional, U-87MG ATCC
[10] = Cell cycle arrest in human U87MG cells assessed as accumulation at G2/M phase at 1 uM after 24 hrs by propidium iodide staining-based flow cytometry (reference value: 20%); assay type: functional; conditions: U-87MG ATCC; summary of the method: as §2
[11] = Cell cycle arrest in human HCT116 cells assessed as accumulation at S phase at 0.3 uM after 24 hrs by propidium iodide staining-based flow cytometry (reference value: 17.7%); assay type: functional; conditions: HCT-116; summary of the method: as §2
[12] = Cell cycle arrest in human HCT116 cells assessed as accumulation at G0/G1 phase at 0.3 uM after 24 hrs by propidium iodide staining-based flow cytometry (reference value: 63.8%); assay type: functional; conditions: HCT-116; summary of the method: as §2
U-87 MG [13] = assay: Reduction of cell adherence in human U87MG cells at 1 uM after 30 mins by toluidine blue staining-based […]; assay type: functional, U-87MG ATCC; set-up: scale not given: the % may be the effect or the level left
Summary of the method: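 U87-MG cells grown in 10% serum, trypsinised, diluted to 100 000 cells/mL in 10% serum medium, then treated 30 min with compound or DMSO. 20 000 cells per well allowed to attach 1 h. Fixed in 4% paraformaldehyde 30 min, stained with 0.1% toluidine blue in 4% PFA 30 min, washed, OD read at 620 nm for attached cells.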

[14] = (§5) Inhibition of colony formation in human PC3 cells after 2 weeks by crystal violet staining-based assay; assay type: functional, cell-based; conditions: PC-3, 336 h; summary of the method: as §4
PC-3 = assay: as §5; assay type: functional, cell-based; summary of the method: as §4
HCT-116 [15] = assay: Induction of apoptosis in human HCT116 cells assessed as apoptotic cells at 0.3 uM after 24 hrs by Annexin V-PE/7-AAD staining-based FACS analysis relative to control; assay type: functional
Focal adhesion kinase 1 [16] = biological target: T1, Focal adhesion kinase 1 (Homo sapiens, UniProt Q05397); assay: Inhibition of FAK phosphorylation at tyrosine 397 in human PC3 cells at 0.1 to 10 uM after 48 hrs by FACEFAK ELISA; assay type: cell-based; conditions: PC-3
T1 sequence (Q05397 2-1052 limits assumed): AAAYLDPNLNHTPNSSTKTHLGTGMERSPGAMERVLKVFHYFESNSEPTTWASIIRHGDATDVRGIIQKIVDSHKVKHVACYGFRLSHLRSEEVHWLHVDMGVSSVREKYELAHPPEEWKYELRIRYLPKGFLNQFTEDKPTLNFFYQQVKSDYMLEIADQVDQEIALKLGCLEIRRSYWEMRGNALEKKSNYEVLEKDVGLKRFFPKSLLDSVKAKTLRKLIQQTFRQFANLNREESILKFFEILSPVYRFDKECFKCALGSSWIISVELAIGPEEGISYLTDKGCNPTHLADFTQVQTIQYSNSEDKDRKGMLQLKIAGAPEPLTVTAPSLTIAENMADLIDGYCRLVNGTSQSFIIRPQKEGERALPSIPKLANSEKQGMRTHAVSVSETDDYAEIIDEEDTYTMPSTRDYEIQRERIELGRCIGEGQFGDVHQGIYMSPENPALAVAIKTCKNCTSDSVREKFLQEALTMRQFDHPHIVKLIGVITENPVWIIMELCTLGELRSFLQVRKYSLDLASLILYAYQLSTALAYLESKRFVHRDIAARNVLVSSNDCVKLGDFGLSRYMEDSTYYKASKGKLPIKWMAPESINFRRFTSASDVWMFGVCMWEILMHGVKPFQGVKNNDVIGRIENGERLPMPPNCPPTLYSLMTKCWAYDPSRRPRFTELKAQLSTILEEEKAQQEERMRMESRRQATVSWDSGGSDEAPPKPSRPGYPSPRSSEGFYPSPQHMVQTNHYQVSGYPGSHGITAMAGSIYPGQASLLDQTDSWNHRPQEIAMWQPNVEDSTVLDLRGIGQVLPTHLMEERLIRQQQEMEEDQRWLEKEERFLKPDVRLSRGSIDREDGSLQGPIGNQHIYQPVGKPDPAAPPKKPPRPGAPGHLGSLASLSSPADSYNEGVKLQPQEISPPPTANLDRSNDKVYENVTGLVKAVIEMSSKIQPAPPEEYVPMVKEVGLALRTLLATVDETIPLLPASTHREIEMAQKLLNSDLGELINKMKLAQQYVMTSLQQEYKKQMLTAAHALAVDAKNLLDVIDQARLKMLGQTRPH
Summary of the method: (§6)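 Cells were grown in DMEM with 10% FBS, seeded at 3 × 10^3 per well and treated for 48 h at 0.1, 1 and 10 μM. They were then fixed in 4% formaldehyde and probed with anti-phospho-Tyr397 FAK or total-FAK antibody plus an HRP secondary, read at 450 nm. Signal was normalised to total FAK and to crystal-violet cell number (595 nm). Values are fold decrease versus control, mean of triplicate readings from three independent experiments.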

[17] = (§7) Inhibition of colony formation in human HCT116 cells after 2 weeks by crystal violet staining-based assay; assay type: functional, cell-based; conditions: HCT-116, 336 h; summary of the method: as §4
HCT-116 [18] = assay: as §7; assay type: functional, cell-based; summary of the method: as §4
HCT-116 [19] = assay: Induction of apoptosis in human HCT116 cells assessed as viable cells at 0.3 uM after 24 hrs by Annexin V-PE/7-AAD staining-based FACS analysis (reference value: 93.2%); assay type: functional; conditions: HCT-116, 24 h, read-out: Activity
Focal adhesion kinase 1 [20] = biological target: T1, Focal adhesion kinase 1; assay: Inhibition of FAK phosphorylation at tyrosine 397 in human MDA-MB-231 cells at 0.1 to 10 uM after 48 hrs by FACEFAK ELISA; assay type: cell-based; summary of the method: as §6
MDA-MB-231 [21] = assay: Inhibition of colony formation in human MDA-MB-231 cells after 2 weeks by crystal violet staining-based assay; assay type: functional, cell-based; summary of the method: as §4
Focal adhesion kinase 1 [22] = biological target: T1, Focal adhesion kinase 1; assay: Inhibition of FAK phosphorylation at tyrosine 397 in human U87MG cells at 0.1 to 10 uM after 48 hrs by FACEFAK ELISA; assay type: cell-based; conditions: U-87MG ATCC; summary of the method: as §6
[23] = Antiproliferative activity against human HCT116 cells after 48 hrs by WST-1 assay; assay type: functional, cell-based; conditions: HCT-116, 48 h; summary of the method: as §1
HCT-116 [24] = assay: Induction of apoptosis in human HCT116 cells assessed as late apoptotic cells at 0.3 uM after 24 hrs by Annexin V-PE/7-AAD staining-based FACS analysis (reference value: 1.22%); assay type: functional
U-87 MG [25] = assay: Induction of apoptosis in human U87MG cells assessed as late apoptotic cells at 1 uM after 24 hrs by Annexin V-PE/7-AAD staining-based FACS analysis (reference value: 1.59%); assay type: functional, U-87MG ATCC
U-87 MG [26] = assay: Induction of apoptosis in human U87MG cells assessed as early apoptotic cells at 1 uM after 24 hrs by Annexin V-PE/7-AAD staining-based FACS analysis (reference value: 0.691%); assay type: functional, U-87MG ATCC
[27] = Cell cycle arrest in human U87MG cells assessed as accumulation at S phase at 1 uM after 24 hrs by propidium iodide staining-based flow cytometry (reference value: 16%); assay type: functional; conditions: U-87MG ATCC; summary of the method: as §2
Focal adhesion kinase 1 [28] = biological target: T1, Focal adhesion kinase 1; assay: Inhibition of FAK phosphorylation at tyrosine 397 in human HCT116 cells at 0.1 to 10 uM after 48 hrs by FACEFAK ELISA; assay type: cell-based; conditions: HCT-116; summary of the method: as §6
HCT-116 [29] = assay: Induction of apoptosis in human HCT116 cells at < 0.3 uM after 24 hrs by Annexin V-PE/7-AAD staining-based FACS analysis; assay type: functional, cell-based
[30] = Antiproliferative activity against human U87MG cells after 48 hrs by WST-1 assay; assay type: functional, cell-based, U-87MG ATCC; conditions: U-87 MG; summary of the method: as §1
HCT-116 [31] = assay: Induction of apoptosis in human HCT116 cells assessed as early apoptotic cells at 0.3 uM after 24 hrs by Annexin V-PE/7-AAD staining-based FACS analysis (reference value: 4.68%); assay type: functional
[32] = Antimigratory activity in human U87MG cells at 1 uM […] by transwell membrane assay; assay type: functional, U-87MG ATCC
[33] = Cell cycle arrest in human HCT116 cells assessed as accumulation at G2/M phase at 0.3 uM after 24 hrs by propidium iodide staining-based flow cytometry (reference value: 14.6%); assay type: functional; conditions: HCT-116; summary of the method: as §2
HCT-116 [34] = assay: Induction of apoptosis in human HCT116 cells assessed as necrotic cells at 0.3 uM after 24 hrs by Annexin V-PE/7-AAD staining-based FACS analysis (reference value: 0.885%); assay type: functional
[35] = Cell cycle arrest in human U87MG cells assessed as accumulation at G0/G1 phase at 1 uM after 24 hrs by propidium iodide staining-based flow cytometry (reference value: 61.7%); assay type: functional; conditions: U-87MG ATCC; summary of the method: as §2

- IC50 (MDA-MB-231 [6]): 2800 nM
- IC50 [7]: 190 nM
- IC50 [14]: 260 nM
- inhibition (Focal adhesion kinase 1 [16]): Active
- IC50 [17]: 230 nM
- inhibition (Focal adhesion kinase 1 [20]): Active
- IC50 (MDA-MB-231 [21]; MDA-MB-231, 336 h): 1900 nM
- inhibition (Focal adhesion kinase 1 [22]): Active
- inhibition (Focal adhesion kinase 1 [28]): Active
SMILES: CNC(=O)c1ccccc1Nc1nc(Nc2ccc(N3CCOCC3)cc2OC)ncc1Cl
- viability at 1 µM (U-87 MG [1]): 95.4%
- IC50 [2]: 1600 nM
- Activity (U-87MG ATCC [3]): Dose-dependent effect
- Activity [4]: Active
- Activity [5]: Active
- inhibition (U-87MG ATCC [8]): Dose-dependent effect
- Activity (U-87 MG [9]): 0.9%
- Activity [10]: 40.8%
- Activity [11]: 10.4%
- Activity [12]: 31.3%
- Activity (U-87 MG [13]): 36%
- inhibition (PC-3): Dose-dependent effect
- Activity (HCT-116 [15]): 41.8%
- inhibition (HCT-116 [18]): Dose-dependent effect
- viability at 0.3 µM (HCT-116 [19]): 42.7%
- inhibition (MDA-MB-231 [21]): Dose-dependent effect
- IC50 [23]: 400 nM
- Activity (HCT-116 [24]): 32%
- Activity (U-87 MG [25]): 0.596%
- Activity (U-87 MG [26]): 3.12%
- Activity [27]: 7.11%
- Activity (HCT-116 [29]): Active
- IC50 [30]: 1200 nM
- Activity (HCT-116 [31]): 12.3%
- Activity [32]: 25.5%
- Activity [33]: 54.4%
- Activity (HCT-116 [34]): 13.1%
- Activity [35]: 49.9%
